What was measured:
[1] = tested on: HeLa; assay: In vitro cytotoxicity against HeLa S3 cell lines, treated for 3 days then uptake of neutral red dye was measured; assay type: functional, cell-based; settings: Homo sapiens, 72 h
[2] = tested on: MCF7; assay: In vitro cytotoxicity against MCF-7 cell lines, treated for 3 days then uptake of neutral red dye was measured; assay type: functional, cell-based; settings: Homo sapiens, MCF7, 72 h
[3] = tested on: Mus musculus; assay: Ratio of tumor growth rate of the drug-treated group relative to that of the control group at a dose of 25 mg/kg; assay type: functional
Procedure, shortened: (§1)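 Female nude mice carried MCF-7 implants, with tumor growth stimulated by estradiol propionate given on the first dosing day. Mice with tumors of 25–200 mm³ were selected 20 days after transplantation (n = 5). Compound was given orally on days 0–4 and 7–11. Tumor length and width were measured on days 0, 4, 7, 11, 14 and 18. T/C is V/V0 treated over control; body weight change in %.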

[4] = tested on: Mus musculus; assay: Compound was tested for percentage Body weight change in vivo against MCF-7 cells implanted into Nude Mice, Dosage 25(mg/kg); assay type: functional, MCF7; procedure, shortened: as §1
[5] = tested on: Mus musculus; assay: Ratio of tumor growth rate of the drug-treated group relative to that of the control group at a dosw of 50 mg/kg; assay type: functional; procedure, shortened: as §1
[6] = tested on: Mus musculus; assay: Compound was tested for percentage Body weight change in vivo against MCF-7 cells implanted into Nude Mice, Dosage 50(mg/kg); assay type: functional, MCF7; procedure, shortened: as §1
[7] = tested on: Mus musculus; assay: Ratio of tumor growth rate of the drug-treated group relative to that of the control group at a dose of 50 mg/kg; assay type: functional; procedure, shortened: as §1
[8] = tested on: Mus musculus; assay: Compound was tested for percentage Body weight change in vivo against MCF-7 cells implanted into Nude Mice, Dosage 12.5(mg/kg); assay type: functional, MCF7; procedure, shortened: as §1
[9] = tested on: Mus musculus; assay: Ratio of tumor growth rate of the drug-treated group relative to that of the control group at a dose of 12.5 mg/kg; assay type: functional; procedure, shortened: as §1
[10] = tested on: Mus musculus; assay: Ratio of tumor growth rate of the drug-treated group relative to that of the control group at a dosw of 25 mg/kg; assay type: functional; procedure, shortened: as §1
[11] = tested on: Mus musculus; assay: Compound was tested for percentage Body weight change in vivo against MCF-7 cells implanted into Nude Mice, Dosage 25 (mg/kg); assay type: functional, MCF7; procedure, shortened: as §1
[12] = tested on: Mus musculus; assay: Ratio of tumor growth rate of the drug-treated group relative to that of the control group at a dosw of 63 mg/kg; assay type: functional; settings: dose 6.3 mg/kg; in the assay text read “6.3 mg/kg” for “63 mg/kg”; procedure, shortened: as §1
[13] = tested on: Mus musculus; assay: Compound was tested for percentage Body weight change in vivo against MCF-7 cells implanted into Nude Mice, Dosage 50 (mg/kg); assay type: functional, MCF7; procedure, shortened: as §1
[14] = tested on: Mus musculus; assay: Compound was tested for percentage Body weight change in vivo against MCF-7 cells implanted into Nude Mice, Dosage 63(mg/kg); assay type: functional, MCF7; settings: in the assay text read “Dosage 6.3(mg/kg)” for “Dosage 63(mg/kg)”; procedure, shortened: as §1
[15] = tested on: Mus musculus; assay: Compound was tested for percentage Body weight change in vivo against MCF-7 cells implanted into Nude Mice, Dosage 6.3(mg/kg); assay type: functional, MCF7; procedure, shortened: as §1
[16] = tested on: Mus musculus; assay: Ratio of tumor growth rate of the drug-treated group relative to that of the control group at a dose of 6.3 mg/kg; assay type: functional; procedure, shortened: as §1
[17] = tested on: HeLa S3 (Homo sapiens); assay: Compound was tested for in vitro Cytotoxicity against HeLa S3 cell lines which were treated for 3 days and uptake of neutral red dye was measured; settings: HeLa S3, 72 h
[18] = tested on: Mus musculus; assay: Compound was tested for percentage Body weight change in vivo against MCF-7 cells implanted into Nude Mice, Dosage (mg/kg); assay type: functional, MCF7; procedure, shortened: as §1
[19] = tested on: Mus musculus; assay: Compound was tested for percentage Body weight change in vivo against MCF-7 cells implanted into Nude Mice, Dosage 3.1(mg/kg); assay type: functional, MCF7; procedure, shortened: as §1
[20] = tested on: Mus musculus; assay: Ratio of tumor growth rate of the drug-treated group relative to that of the control group at a dose of 3.1 mg/kg; assay type: functional; procedure, shortened: as §1
[21] = tested on: Mus musculus; assay: Ratio of tumor growth rate of the drug-treated group relative to that of the control group at a dosw of 6.3 mg/kg; assay type: functional; procedure, shortened: as §1

Row | Structure (SMILES) | IC50 [1] | IC50 [2] | further results
1 | CCCCCCc1c(F)c(N)c2c(=O)cc(-c3ccc(N)c(F)c3)oc2c1F | 21 µM | > 10 µM | –
2 | CCCCCCCCCC(=O)OCc1c(F)c(N)c2c(=O)cc(-c3ccc(N)c(F)c3)oc2c1F | > 100 µM | 0.1 µM | T/C min [3]: 13%; Body weight change [4]: -5%
3 | CN(C)CCOCc1c(F)c(N)c2c(=O)cc(-c3ccc(N)c(F)c3)oc2c1F | 4.6 µM | > 10 µM | T/C min [5]: 57%; Body weight change [6]: -7.9%
4 | CC(=O)OCc1c(F)c(N)c2c(=O)cc(-c3ccc(N)c(F)c3)oc2c1F | 4.9 µM | 0.026 µM | T/C min [3]: 6.1%; Body weight change [4]: -5.9%; T/C min [7]: 11%; Body weight change [6]: -4.5%
5 | Nc1ccc(-c2cc(=O)c3c(N)c(F)c(CO)c(F)c3o2)cc1F | 24 µM | 0.062 µM | T/C min [3]: 17%; Body weight change [4]: -4%; T/C min [7]: 1.6%; Body weight change [6]: -6.7%
6 | C[N+](C)(C)Cc1c(F)c(N)c2c(=O)cc(-c3ccc(N)c(F)c3)oc2c1F | 32 µM | 3.1 µM | –
7 | CN(C)CCOc1c(F)c(N)c2c(=O)cc(-c3ccc(N)c(F)c3)oc2c1F | 1.5 µM | 1.4 µM | –
8 | CN(C)c1c(F)c(N)c2c(=O)cc(-c3ccc(N)c(F)c3)oc2c1F | > 100 µM | 0.039 µM | Body weight change [8]: -19%; T/C min [9]: 39%
9 | CCOC(=O)c1c(F)c(N)c2c(=O)cc(-c3ccc(N)c(F)c3)oc2c1F | > 100 µM | 1.4 µM | –
10 | Nc1ccc(-c2cc(=O)c3c(N)c(F)c(Cl)c(F)c3o2)cc1F | > 100 µM | 0.21 µM | –
11 | Nc1ccc(-c2cc(=O)c3c(N)c(F)c(O)c(F)c3o2)cc1F | > 100 µM | > 10 µM | –
12 | CN(C)Cc1c(F)c(N)c2c(=O)cc(-c3ccc(N)c(F)c3)oc2c1F | 8.9 µM | 0.072 µM | T/C min [10]: 16%; Body weight change [4]: -17%
13 | CN(C)CCCC(=O)OCc1c(F)c(N)c2c(=O)cc(-c3ccc(N)c(F)c3)oc2c1F | 4.5 µM | 0.029 µM | T/C min [10]: 15%; Body weight change [4]: -8.4%
14 | COc1c(F)c(N)c2c(=O)cc(-c3ccc(N)c(F)c3)oc2c1F | 34 µM | 0.1 µM | –
15 | COCc1c(F)c(N)c2c(=O)cc(-c3ccc(N)c(F)c3)oc2c1F | > 100 µM | 0.046 µM | T/C min [5]: 89%; Body weight change [6]: 0%
16 | Nc1ccc(-c2cc(=O)c3c(N)c(F)c(C(=O)O)c(F)c3o2)cc1F | > 100 µM | > 10 µM | –
17 | Nc1ccc(-c2cc(=O)c3c(N)c(F)cc(F)c3o2)cc1F | > 100 µM | 0.04 µM | T/C min [3]: 11%; Body weight change [11]: -7.4%
18 | C[S+]([O-])c1c(F)c(N)c2c(=O)cc(-c3ccc(N)c(F)c3)oc2c1F (stereo not given) | > 100 µM | 2.5 µM | –

Row | Structure (SMILES) | IC50 [1] | IC50 [2] | further results
19 | CCc1c(F)c(N)c2c(=O)cc(-c3ccc(N)c(F)c3)oc2c1F | > 100 µM | 0.13 µM | –
20 | CCCCCCOCc1c(F)c(N)c2c(=O)cc(-c3ccc(N)c(F)c3)oc2c1F | > 100 µM | 7.1 µM | –
21 | NCc1c(F)c(N)c2c(=O)cc(-c3ccc(N)c(F)c3)oc2c1F | 8.8 µM | 0.026 µM | T/C min [12]: 60%; T/C min [3]: 11%; Body weight change [4]: -8.5%; Body weight change [13]: -11%; T/C min [5]: 1.1%; Body weight change [14]: -5.8%
22 | CN(C)CCC(=O)OCc1c(F)c(N)c2c(=O)cc(-c3ccc(N)c(F)c3)oc2c1F | 11 µM | 0.019 µM | T/C min [10]: 4.1%; Body weight change [4]: -12%
23 | Cc1c(F)c(N)c2c(=O)cc(-c3ccc(N)c(F)c3)oc2c1F [AMINOFLAVONE] | > 100 µM | 0.013 µM | Body weight change [15]: -8.7%; Body weight change [8]: -11%; T/C min [9]: 11%; T/C min [16]: 55%
24 | CCCCCC(=O)NCc1c(F)c(N)c2c(=O)cc(-c3ccc(N)c(F)c3)oc2c1F | – | 0.34 µM | T/C min [7]: 76%; Body weight change [6]: 0%; IC50 [17]: > 100 µM
25 | CCCCCC(=O)OCc1c(F)c(N)c2c(=O)cc(-c3ccc(N)c(F)c3)oc2c1F | 34 µM | 0.16 µM | Body weight change [15]: -5.9%; T/C min [3]: 0.8%; Body weight change [4]: -7.9%; Body weight change [8]: -8.4%; T/C min [9]: 7.9%; T/C min [16]: 27%
26 | Nc1ccc(-c2cc(=O)c3c(N)c(F)c(Br)c(F)c3o2)cc1F | > 100 µM | 0.16 µM | –
27 | CCCCc1c(F)c(N)c2c(=O)cc(-c3ccc(N)c(F)c3)oc2c1F | > 100 µM | 8.8 µM | –
28 | CCC(=O)OCc1c(F)c(N)c2c(=O)cc(-c3ccc(N)c(F)c3)oc2c1F | 69 µM | 0.13 µM | Body weight change [18]: -2.4%; T/C min [3]: 79%
29 | CSc1c(F)c(N)c2c(=O)cc(-c3ccc(N)c(F)c3)oc2c1F | > 100 µM | 0.19 µM | –
30 | Nc1ccc(-c2cc(=O)c3c(N)c(F)c(N)c(F)c3o2)cc1F | 19 µM | 0.0077 µM | Body weight change [15]: -13%; Body weight change [8]: -22%; T/C min [9]: 18%; Body weight change [19]: 5.7%; T/C min [16]: 26%; T/C min [20]: 55%
31 | CCCCCCCCCCCCCCCCCC(=O)OCc1c(F)c(N)c2c(=O)cc(-c3ccc(N)c(F)c3)oc2c1F | > 100 µM | > 10 µM | T/C min [3]: 20%; Body weight change [4]: -4.8%
32 | CN(C)CCCOCc1c(F)c(N)c2c(=O)cc(-c3ccc(N)c(F)c3)oc2c1F | 12 µM | > 10 µM | –
33 | CN(C)CC(=O)OCc1c(F)c(N)c2c(=O)cc(-c3ccc(N)c(F)c3)oc2c1F | 9.2 µM | 0.026 µM | T/C min [21]: 68%; Body weight change [15]: -4.8%; T/C min [3]: 4%; Body weight change [4]: -9%; T/C min [7]: 1%; Body weight change [6]: -11%
34 | [N-]=[N+]=Nc1c(F)c(N)c2c(=O)cc(-c3ccc(N)c(F)c3)oc2c1F | 1.2 µM | 0.46 µM | –
35 | CS(=O)(=O)c1c(F)c(N)c2c(=O)cc(-c3ccc(N)c(F)c3)oc2c1F | > 100 µM | > 10 µM | –
36 | CCCOCc1c(F)c(N)c2c(=O)cc(-c3ccc(N)c(F)c3)oc2c1F | 78 µM | 1.2 µM | –
